Laboratory results reported in ChEMBL document CHEMBL1772983, “Bioactive sesqui- and diterpenoids from the Argentine liverwort Porella chilensis” (2011).
Active and inactive are the calls of the source. The calls are words filed in the database; no cut-off is given here.

Legend:
[1] = system: Pseudomonas aeruginosa; experiment: Induction of Pseudomonas aeruginosa ATCC 27853 biofilm formation at 50 ug/ml after 24 hrs using crystal violet staining by spectrophotometry analysis relative to control; type: functional
How it was run: (§1)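 ATCC 27853 culture diluted to 10% (v/v) in LB and dosed from DMSO–water (1:1) stocks of 1 or 0.1 mg/mL (10 µL into 190 µL), 8 replicates, vehicle control. After 24 h at 37 °C, liquid discarded and wells washed three times with PBS. Stained with 0.1% crystal violet for 20 min, rinsed with water, dye eluted with absolute EtOH, A540 read. Mean ± SD, Student's t-test.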

[2] = system: Pseudomonas aeruginosa; experiment: Antibacterial activity against Pseudomonas aeruginosa ATCC 27853 assessed as increase in bacterial growth at 50 ug/ml by microplate assay relative to control; type: functional
How it was run: (§2)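 Overnight P. aeruginosa ATCC 27853 culture diluted to 10% (v/v) in LB medium. 190 µL of culture plus 10 µL of 1 or 0.1 mg/mL stock in DMSO–water (1:1), giving 50 or 5 µg/mL. 8 replicates; vehicle-only negative control. Incubated 37 °C, 24 h; growth read as OD600. Mean ± SD, Student's t-test, p ≤ 0.05.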

[3] = system: Pseudomonas aeruginosa; experiment: Induction of quorum sensing in Pseudomonas aeruginosa ATCC 27853 assessed as N-acylhomoserin lactones production at 50 ug/ml after 24 hrs by measuring beta-galactosidase activity by spectrophotometry
[4] = system: Pseudomonas aeruginosa; experiment: Antibacterial activity against Pseudomonas aeruginosa ATCC 27853 assessed as growth inhibition by microplate assay; type: functional, organism-based; how it was run: as §2
[5] = system: Pseudomonas aeruginosa; experiment: Induction of Pseudomonas aeruginosa ATCC 27853 biofilm formation at 0.6 uM after 24 hrs using crystal violet staining by spectrophotometry analysis; type: functional, organism-based
[6] = system: Pseudomonas aeruginosa; experiment: Inhibition of Pseudomonas aeruginosa ATCC 27853 biofilm formation at 5 to 50 ug/ml after 24 hrs using crystal violet staining by spectrophotometry analysis; type: functional, organism-based; how it was run: as §1
[7] = system: Pseudomonas aeruginosa; experiment: Inhibition of quorum sensing activity in Pseudomonas aeruginosa ATCC 27853 assessed as N-acylhomoserin lactones production at 5 to 50 ug/ml after 24 hrs by measuring beta-galactosidase activity by spectrophotometry
[8] = system: Pseudomonas aeruginosa; experiment: Antibacterial activity against Pseudomonas aeruginosa ATCC 27853 assessed as growth inhibition at 5 to 50 ug/ml after 24 hrs by microplate assay; type: functional, organism-based; how it was run: as §2
[9] = system: Pseudomonas aeruginosa; experiment: Antibacterial activity against Pseudomonas aeruginosa ATCC 27853 assessed as increase in bacterial growth at 5 to 50 ug/ml by microplate assay; type: functional, organism-based; how it was run: as §2
[10] = system: Pseudomonas aeruginosa; experiment: Inhibition of Pseudomonas aeruginosa ATCC 27853 biofilm formation at 16.4 uM after 24 hrs using crystal violet staining by spectrophotometry analysis relative to control; type: functional; conditions: ATCC 27853, 24 h; how it was run: as §1
[11] = system: Pseudomonas aeruginosa; experiment: Antibacterial activity against Pseudomonas aeruginosa ATCC 27853 assessed as growth inhibition at 5 ug/ml after 24 hrs by microplate assay relative to control; type: functional; conditions: ATCC 27853, 24 h, read-out: GI; how it was run: as §2
[12] = system: Pseudomonas aeruginosa; experiment: Inhibition of Pseudomonas aeruginosa ATCC 27853 biofilm formation at 5 ug/ml after 24 hrs using crystal violet staining by spectrophotometry analysis relative to control; type: functional; how it was run: as §1
[13] = system: Pseudomonas aeruginosa; experiment: Inhibition of Pseudomonas aeruginosa ATCC 27853 biofilm formation at 50 ug/ml after 24 hrs using crystal violet staining by spectrophotometry analysis relative to control; conditions: ATCC 27853, 24 h
[14] = system: Pseudomonas aeruginosa; experiment: Antibacterial activity against Pseudomonas aeruginosa ATCC 27853 assessed as growth inhibition at 50 ug/ml by microplate assay relative to control; type: functional; conditions: read-out: GI; how it was run: as §2
[15] = system: Pseudomonas aeruginosa; experiment: Inhibition of quorum sensing activity in Pseudomonas aeruginosa ATCC 27853 assessed as N-acylhomoserin lactones production at 5 ug/ml after 24 hrs by measuring beta-galactosidase activity by spectrophotometry relative to control; design: scale not given: the % may be the effect or the level left
[16] = system: Pseudomonas aeruginosa; experiment: Inhibition of quorum sensing activity in Pseudomonas aeruginosa ATCC 27853 assessed as N-acylhomoserin lactones production at 5 ug/ml after 24 hrs by measuring beta-galactosidase activity by spectrophotometry
[17] = system: Pseudomonas aeruginosa; experiment: Antibacterial activity against Pseudomonas aeruginosa ATCC 27853 assessed as growth inhibition at 5 ug/ml by microplate assay; type: functional; how it was run: as §2
[18] = system: Pseudomonas aeruginosa; experiment: Inhibition of Pseudomonas aeruginosa ATCC 27853 biofilm formation at 5 ug/ml after 24 hrs using crystal violet staining by spectrophotometry analysis; type: functional; conditions: ATCC 27853, 24 h; how it was run: as §1
[19] = system: Pseudomonas aeruginosa; experiment: Inhibition of quorum sensing activity in Pseudomonas aeruginosa ATCC 27853 assessed as N-acylhomoserin lactones production at 16.4 uM after 24 hrs by measuring beta-galactosidase activity by spectrophotometry; design: scale not given: the % may be the effect or the level left

Row | inhibition [7] | Compound | biofilm induction [5] | inhibition [6] | growth inhibition (GI) [8] | Activity [9] | further results
1 | Active | C=CC1(O)CC[C@@]2(C)[C@H](C)CC[C@@]2(C)[C@@H]1C (stereo not given in full) | inactive | Active | Active | Active | 
2 | 33% | C=C1CC[C@H]2[C@@H]([C@@H]3[C@@H]1CC[C@@]3(C)O)C2(C)C | inactive | Active |  |  | inhibition [12]: Active; inhibition at 16.4 µM [10]: 41%; growth inhibition (GI) [17]: Active; Activity [19]: 33%

More lines, now with the values behind:

Row | Compound | inhibition [7] | biofilm induction [5] | inhibition [6] | growth inhibition (GI) [8] | Activity [9] | further results
3 | CC1=CC(=O)[C@@H]2[C@@H](C)CC[C@H]3[C@@H](C(C)C)CC[C@]3(C)C[C@@]12O |  | inactive |  |  |  | Activity [1]: 95%; Activity [2]: 15%; Activity [3]: Active; growth inhibition (GI) [4]: Dose-dependent effect
4 | CC1(C)[C@@H]2[C@@H]3[C@H](CC[C@@]3(C)O)[C@@](C)(O)CC[C@@H]21 | 80% | inactive | Active |  |  | inhibition at 16.4 µM [10]: 37%; inhibition of growth at 5 µg/mL [11]: 24%
5 | C[C@@H]1CC[C@@]2(C)C(=O)c3ccoc3C[C@@]12C | Active | inactive | Active | Active | Active | 
6 | COC(=O)[C@@]12Cc3occc3C(=O)[C@]1(C)CC[C@H]2C | inactive | inactive |  | inactive | Active | 
7 | CC(C)[C@H]1CC[C@]2(C)CC3=C(C(=O)C[C@@]3(C)O)[C@@H](C)CC[C@@H]12 |  | inactive |  |  |  | Activity [1]: 93%; Activity [3]: Active
8 | CC(=O)OC[C@@]12Cc3occc3C(=O)[C@]1(C)CC[C@H]2C [NORPINGUISONE ACETATE] |  | inactive |  |  | Active | inhibition at 5 µg/mL ([12]; ATCC 27853, 24 h): 20%; inhibition at 50 µg/mL [13]: 27%
9 | CC1=C2C[C@@]3(C)CC[C@H](C(C)C)[C@@H]3CC[C@H](C)[C@]2(O)CC1=O [FUSICOAURITONE] |  | inactive |  |  |  | Activity [1]: 105%; Activity [3]: Active; growth inhibition (GI) [4]: Dose-dependent effect; inhibition of growth at 50 µg/mL [14]: 25%
10 | CC[C@H]1OC(=O)[C@H](C)[C@@H](O[C@H]2C[C@@](C)(OC)[C@@H](O)[C@H](C)O2)[C@H](C)[C@@H](O[C@@H]2O[C@H](C)C[C@H](N(C)C)[C@H]2O)[C@](C)(O)C[C@@H](C)CN(C)[C@H](C)[C@@H](O)[C@]1(C)O |  |  |  |  |  | Activity [15]: 76%; inhibition [16]: 76%; growth inhibition (GI) [17]: inactive
11 | O=C(O)c1cn(C2CC2)c2cc(N3CCNCC3)c(F)cc2c1=O [CIPROFLOXACIN] |  |  |  |  |  | inhibition at 5 µg/mL [18]: 51%; inhibition of growth at 5 µg/mL ([17]; read-out: GI): 73%
12 | CC(C)[C@H]1CC[C@]2(C)C[C@]3(O)C(=CC(=O)[C@H]3C)[C@@H](C)CC[C@@H]12 [ANADENSIN] | Active | inactive | Active | Active |  | growth inhibition (GI) [4]: Dose-dependent effect; inhibition at 16.4 µM [10]: 47%; inhibition of growth at 50 µg/mL [14]: 16%
